Measurements reported in article PMC5982514 (Biochemistry, 2018).

Assays:
Format in all cases: biochemical
FLT3 (GST-FLT3^564–993) = target: T1, FLT3 (GST-FLT3^564–993) (Homo sapiens, UniProt P36888); assay: Michaelis-Menten kinetic analysis, FLT3; details: kcat/Km of peptide 2 over peptide 5, mean±sem, two experiments
T1 sequence (P36888 564-993): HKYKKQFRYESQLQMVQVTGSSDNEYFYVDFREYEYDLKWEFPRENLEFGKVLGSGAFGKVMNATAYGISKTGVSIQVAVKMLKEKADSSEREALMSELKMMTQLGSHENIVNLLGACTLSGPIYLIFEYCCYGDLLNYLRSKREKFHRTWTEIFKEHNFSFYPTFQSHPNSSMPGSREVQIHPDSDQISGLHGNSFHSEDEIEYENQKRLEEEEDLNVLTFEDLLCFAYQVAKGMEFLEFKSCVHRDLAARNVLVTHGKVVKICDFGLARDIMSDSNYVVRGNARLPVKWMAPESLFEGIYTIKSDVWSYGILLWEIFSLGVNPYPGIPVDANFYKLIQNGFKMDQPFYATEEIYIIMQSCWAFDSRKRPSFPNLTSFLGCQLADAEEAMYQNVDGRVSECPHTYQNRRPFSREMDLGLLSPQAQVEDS
Summary of the method: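 GST-FLT3 (residues 564–993) was expressed in HEK293T, glutathione-purified and used at 1.5 ng/μL. Peptides at 1–150 μM were reacted with 50 μM [γ-33P]ATP (0.025 μCi/μL) in 50 mM HEPES pH 7.5, 10 mM MgCl2, 1 mM DTT at 30 °C. Timepoints at 10, 20 and 30 min were spotted on P81 paper and phosphorimaged. Initial rates were fitted to Michaelis–Menten, or kcat/Km was derived from the slope up to 75 μM. Two experiments.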

ALK (His6-ALK^1090–1416) = ALK (His6-ALK^1090–1416) (Homo sapiens, UniProt Q9UM73); assay: Michaelis-Menten kinetic analysis, ALK; details: kcat/Km of peptide 2 over peptide 5, mean±sem, three experiments
Sequence of ALK (His6-ALK^1090–1416) (Q9UM73 1090-1416): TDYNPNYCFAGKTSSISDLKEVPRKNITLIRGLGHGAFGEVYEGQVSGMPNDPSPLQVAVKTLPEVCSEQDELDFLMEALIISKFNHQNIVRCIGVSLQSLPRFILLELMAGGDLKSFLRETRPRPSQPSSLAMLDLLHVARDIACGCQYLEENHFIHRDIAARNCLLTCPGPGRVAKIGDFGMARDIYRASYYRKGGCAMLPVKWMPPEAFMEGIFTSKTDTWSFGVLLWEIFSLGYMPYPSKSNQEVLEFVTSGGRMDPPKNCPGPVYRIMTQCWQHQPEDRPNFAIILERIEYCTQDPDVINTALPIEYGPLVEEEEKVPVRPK
Summary of the method: (§1)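 His6-tagged intracellular kinase domains were expressed and purified from Sf9 cells and used at 2.7 ng/μL final. Peptides were varied over 1–150 μM with 50 μM [γ-33P]ATP (0.025 μCi/μL) in pH 7.5 HEPES buffer containing 10 mM MgCl2 at 30 °C. Aliquots taken at 10, 20 and 30 min were captured on P81 paper, washed in 75 mM H3PO4 and phosphorimaged. Rates were fitted to Michaelis–Menten, or kcat/Km was taken from the linear slope (≤75 μM). Three experiments.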

EGFR (His6-EGFR^672–998) = EGFR (His6-EGFR^672–998) (Homo sapiens, UniProt P00533); assay: Michaelis-Menten kinetic analysis, EGFR
Summary of the method: as §1

Abl = Abl (Homo sapiens, UniProt P00519); assay: Michaelis-Menten kinetic analysis, Abl; details: for catalytic parameters compared with consensus peptides: consensus peptides of ref [15]
Sequence of Abl (P00519 whole entry, the tested form may be a part): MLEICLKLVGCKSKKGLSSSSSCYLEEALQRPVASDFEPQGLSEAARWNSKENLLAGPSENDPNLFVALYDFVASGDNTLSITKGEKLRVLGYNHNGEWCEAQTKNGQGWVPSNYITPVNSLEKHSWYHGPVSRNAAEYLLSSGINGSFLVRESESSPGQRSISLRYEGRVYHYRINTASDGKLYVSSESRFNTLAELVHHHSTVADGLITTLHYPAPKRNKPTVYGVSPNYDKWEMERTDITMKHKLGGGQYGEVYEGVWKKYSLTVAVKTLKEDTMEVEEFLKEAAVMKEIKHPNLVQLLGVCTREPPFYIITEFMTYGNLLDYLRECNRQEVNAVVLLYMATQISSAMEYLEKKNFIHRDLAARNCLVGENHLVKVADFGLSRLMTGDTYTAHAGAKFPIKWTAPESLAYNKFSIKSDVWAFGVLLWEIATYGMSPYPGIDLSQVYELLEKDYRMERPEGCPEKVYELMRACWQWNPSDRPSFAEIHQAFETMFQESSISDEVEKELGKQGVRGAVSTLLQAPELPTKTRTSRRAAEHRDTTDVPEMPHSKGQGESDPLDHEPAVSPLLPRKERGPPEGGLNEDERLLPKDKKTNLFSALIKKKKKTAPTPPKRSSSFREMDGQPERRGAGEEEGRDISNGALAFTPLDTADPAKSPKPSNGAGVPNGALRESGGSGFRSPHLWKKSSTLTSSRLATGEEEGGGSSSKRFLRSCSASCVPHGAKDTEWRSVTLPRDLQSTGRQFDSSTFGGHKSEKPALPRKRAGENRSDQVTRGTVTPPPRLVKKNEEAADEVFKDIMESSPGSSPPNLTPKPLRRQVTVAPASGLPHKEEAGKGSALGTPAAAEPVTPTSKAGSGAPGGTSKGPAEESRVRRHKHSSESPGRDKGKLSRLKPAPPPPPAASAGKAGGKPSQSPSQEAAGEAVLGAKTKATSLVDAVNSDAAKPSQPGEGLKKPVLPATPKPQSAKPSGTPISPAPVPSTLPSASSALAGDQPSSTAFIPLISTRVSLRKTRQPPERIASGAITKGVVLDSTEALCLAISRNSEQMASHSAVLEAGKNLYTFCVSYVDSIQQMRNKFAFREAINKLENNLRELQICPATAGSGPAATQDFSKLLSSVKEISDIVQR

BTK (GST fusion) = BTK (GST fusion) (Homo sapiens, UniProt Q06187); assay: Michaelis-Menten kinetic analysis, BTK
Sequence of BTK (GST fusion) (Q06187 whole entry, the tested form may be a part): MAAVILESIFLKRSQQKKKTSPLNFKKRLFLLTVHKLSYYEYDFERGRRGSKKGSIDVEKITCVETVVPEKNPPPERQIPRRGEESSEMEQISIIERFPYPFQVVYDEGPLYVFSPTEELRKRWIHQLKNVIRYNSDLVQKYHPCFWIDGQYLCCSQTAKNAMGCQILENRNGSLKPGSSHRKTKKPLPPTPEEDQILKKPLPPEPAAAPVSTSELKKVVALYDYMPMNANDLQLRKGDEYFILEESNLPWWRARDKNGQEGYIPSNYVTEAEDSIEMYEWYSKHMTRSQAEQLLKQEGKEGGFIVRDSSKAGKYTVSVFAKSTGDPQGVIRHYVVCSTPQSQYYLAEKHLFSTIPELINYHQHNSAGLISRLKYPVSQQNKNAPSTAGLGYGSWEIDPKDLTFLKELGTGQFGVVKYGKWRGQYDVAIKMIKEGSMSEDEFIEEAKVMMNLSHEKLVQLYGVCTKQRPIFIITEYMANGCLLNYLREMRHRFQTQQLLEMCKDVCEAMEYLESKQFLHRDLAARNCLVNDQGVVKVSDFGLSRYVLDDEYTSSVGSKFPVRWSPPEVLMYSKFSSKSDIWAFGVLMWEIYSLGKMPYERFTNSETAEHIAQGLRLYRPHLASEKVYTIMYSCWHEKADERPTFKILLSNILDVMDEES
Summary of the method: (§2)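 GST-fused kinases were expressed in HEK293T and purified on glutathione Sepharose, then used at 0.3 ng/μL. Peptides (Lys-substituted C-termini) were titrated from 1 to 150 μM with 50 μM [γ-33P]ATP (0.025 μCi/μL) in HEPES pH 7.5/NaCl/MgCl2/DTT/Tween 20 buffer at 30 °C. Aliquots at 10–30 min went onto P81 paper for phosphorimaging. kcat/Km came from a Michaelis–Menten fit or the linear slope (≤75 μM). Three experiments.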

Syk (GST fusion) = Syk (GST fusion) (Homo sapiens, UniProt P43405); assay: Michaelis-Menten kinetic analysis, Syk; details: kcat/Km of peptide 2 over peptide 5, mean±sem, three experiments
Summary of the method: as §2

Src (GST fusion) = Src (GST fusion) (Homo sapiens, UniProt P12931); assay: Michaelis-Menten kinetic analysis, Src; details: consensus peptides of ref [15]
Summary of the method: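 GST-SRC from HEK293T, glutathione-Sepharose purified, 0.3 ng/μL final. Peptides with C-terminal Gly→Lys at 1–150 μM, in HEPES pH 7.5/NaCl/MgCl2/DTT/Tween 20 with 50 μM [γ-33P]ATP at 30 °C. Aliquots at 10, 20 and 30 min spotted on P81, H3PO4-washed, phosphorimaged. Initial rates fit to Michaelis–Menten, or kcat/Km from linear slope (≤75 μM); mean ± SEM of three experiments.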

[1] = test system: BTK, SYK, ABL, SRC, ALK, EGFR and FLT3; assay: Kinetic analysis across seven PTKs; details: for substrate activity for all kinases tested: panel screen and seven PTKs
Summary of the method: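 Kinetics on seven kinases. Final enzyme: 0.3 ng/μL ABL/BTK/SRC/SYK, 1.5 ng/μL FLT3, 2.7 ng/μL ALK/EGFR. Lys-modified peptides at 1–150 μM with 50 μM [γ-33P]ATP, 30 °C; spotted on P81 at 10/20/30 min. Michaelis–Menten fit, or kcat/Km from linear slope (≤75 μM); three runs (FLT3 two).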

[2] = kcat/Km of peptide 2 over peptide 5, mean±sem, three experiments

| Sequence | 2/5 kcat/Km ratio (FLT3 (GST-FLT3^564–993)) | 2/5 kcat/Km ratio (ALK (His6-ALK^1090–1416)) | 2/5 kcat/Km ratio (EGFR (His6-EGFR^672–998); [2]) | kinase preference between peptides 2 and 5 (EGFR (His6-EGFR^672–998); specificity constant) | catalytic parameters compared with consensus peptides (Abl) | 2/5 kcat/Km ratio (Abl; [2]) | 2/5 kcat/Km ratio (BTK (GST fusion); [2]) | 2/5 kcat/Km ratio (Syk (GST fusion)) | catalytic parameters compared with consensus peptides (Src (GST fusion)) | preference of RTKs ([1]; RTKs among the kinases examined, generally, peptide 2 vs peptide 5) | substrate activity for all kinases tested [1] | kinase preference between peptides 2 and 5 (Abl; specificity constant) | kinase preference between peptides 2 and 5 (BTK (GST fusion); specificity constant) | preference of NRTKs ([1]; NRTKs among the kinases examined, peptide 5 vs peptide 2) |
| --- | --- | --- | --- | --- | --- | --- | --- | --- | --- | --- | --- | --- | --- | --- |
| EDPIYVTLE [Peptide 2] | 1.43 ± 0.07 | 1.23 ± 0.02 | 5.8 ± 0.2 | more substantial preference | rivaled those determined with consensus peptides | 0.13 ± 0.01 | 0.31 ± 0.01 | 1.8 ± 0.2 | rivaled those determined with consensus peptides | generally preferred over peptide 5 for RTKs | successful substrates for all kinases tested |  |  |  |
| DEAIYATVA [Peptide 5] |  |  |  |  | rivaled those determined with consensus peptides |  |  |  | rivaled those determined with consensus peptides |  | successful substrates for all kinases tested | more substantial preference | more substantial preference | the reverse preference was seen for NRTKs |
